# Measurements: PMC11913021 (Journal of Medicinal Chemistry, 2024)
# Where “and” joins values, the source holds several entries; their conditions need not be identical. Equal entries are not always repeated.
# How the values were obtained:
# [1] = system: A549 cells; experiment: Colony-forming assay; format: cell-based
# Summary of the method: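 Cells seeded at 500–1,000 per well; test compound added 48 h after seeding, with 48 h exposure. Medium was changed every 3 days and cultures kept 10 days. Colonies were fixed in 4% PFA for 20 min, stained with crystal violet for 30 min, and counted by image analysis.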
# [2] = system: PLD; experiment: PLD activity inhibition in A549 cells; format: cell-based; conditions: read-out: IC50 for PLD inhibition
# [3] = system: A549 cells; experiment: Transwell migration and invasion assay; format: cell-based
# Summary of the method: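 Cells at 5 × 10^4 cells/ml in serum-free medium placed in 8 μm pore transwell chambers; for invasion the chambers were Matrigel-precoated. After 24 h, non-migrated cells were swabbed off. Cells on the underside were fixed in 4% PFA for 20 min, stained with crystal violet for 10 min, and counted by light microscopy.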
# [4] = system: LLC mouse lung cells; experiment: LLC lung cancer syngeneic model in C57BL/6 mice; format: in vivo
# Summary of the method: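 Male C57BL/6 mice (6 weeks old) received 3 × 10^5 LLC cells in PBS subcutaneously in the flank. From day 7 they were randomised to vehicle PO daily or test compound 10 mg/kg PO every other day, for 3 weeks. Tumour IHC used citrate antigen retrieval, blocking with 0.3% H2O2 and 2.5% horse serum, primary antibodies overnight at 4 °C, HRP/ABC with DAB, and hematoxylin counterstain. CD163 was assessed by immunofluorescence.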
# [5] = target: T1, F614A mutant PLD1 (Homo sapiens, UniProt Q13393, F652A); experiment: PLD activity assay in F614A mutant PLD1-transfected cells; format: cell-based
# T1 sequence (Q13393 1-1036 isoform Q13393-2 F614A): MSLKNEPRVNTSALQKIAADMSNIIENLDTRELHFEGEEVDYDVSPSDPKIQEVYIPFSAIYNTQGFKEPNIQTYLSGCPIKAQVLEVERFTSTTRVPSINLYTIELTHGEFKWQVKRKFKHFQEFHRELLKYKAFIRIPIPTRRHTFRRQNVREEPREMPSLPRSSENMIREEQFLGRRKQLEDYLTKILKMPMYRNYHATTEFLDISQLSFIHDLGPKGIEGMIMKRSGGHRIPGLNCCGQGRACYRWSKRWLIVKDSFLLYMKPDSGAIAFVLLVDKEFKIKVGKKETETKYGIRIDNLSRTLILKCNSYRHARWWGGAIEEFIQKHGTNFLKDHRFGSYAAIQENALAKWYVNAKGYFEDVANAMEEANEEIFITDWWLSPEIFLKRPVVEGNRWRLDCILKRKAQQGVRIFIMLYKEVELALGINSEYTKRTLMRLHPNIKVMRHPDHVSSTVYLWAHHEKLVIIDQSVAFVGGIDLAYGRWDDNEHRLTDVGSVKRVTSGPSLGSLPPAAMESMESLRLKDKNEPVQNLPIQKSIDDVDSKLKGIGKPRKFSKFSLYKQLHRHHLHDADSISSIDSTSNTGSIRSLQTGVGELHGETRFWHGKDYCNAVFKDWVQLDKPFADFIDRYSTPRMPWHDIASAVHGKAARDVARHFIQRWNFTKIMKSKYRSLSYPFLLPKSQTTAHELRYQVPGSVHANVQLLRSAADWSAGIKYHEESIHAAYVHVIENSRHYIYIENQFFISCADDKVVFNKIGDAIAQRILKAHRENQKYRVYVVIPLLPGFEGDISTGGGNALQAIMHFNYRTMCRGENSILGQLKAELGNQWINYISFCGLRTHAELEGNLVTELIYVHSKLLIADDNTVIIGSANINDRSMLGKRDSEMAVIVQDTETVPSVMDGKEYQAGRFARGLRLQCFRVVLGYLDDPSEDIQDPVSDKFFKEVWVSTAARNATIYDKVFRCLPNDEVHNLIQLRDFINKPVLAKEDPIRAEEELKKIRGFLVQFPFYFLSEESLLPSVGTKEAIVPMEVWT
# [6] = system: A549 cells; experiment: Cell apoptosis assay; format: cell-based; conditions: flow cytometry and caspase-3 activity assay
# Summary of the method: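 Apoptosis detected by Annexin V-FITC staining and flow cytometry. For caspase-3, cells were grown to about 40% density and given test compound, or the inhibitor Ac-DEVD-CHO, at 10 μM for 48 h. After a PBS wash, 1 μM NucView 488 caspase-3 substrate was added for 30 min at RT, then 1 μM Hoechst 33342. Both fluorescences were read on a plate reader.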
# [7] = system: A549 cells; experiment: WST-1 cell viability assay, A549; format: cell-based; conditions: read-out: IC50 of viability; A549, WST-1, 48 h
# Summary of the method: (§1)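 Cells grown in DMEM or RPMI 1640 with 10% FBS and 1% penicillin/streptomycin at 37 °C, 5% CO2. Seeded at 5 × 10^3 cells/well and held 24 h at 37 °C, then exposed to test compound for 48 h. WST-1 absorbance was read at 450 nm, in triplicate. IC50 was taken as the concentration giving 50% growth inhibition versus control.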
# [8] = system: A549 cells; experiment: IncuCyte cell growth and death assay; format: cell-based; conditions: time-dependent
# [9] = system: Calu6 lung cancer cells; experiment: WST-1 cell viability assay, Calu6; format: cell-based; conditions: read-out: IC50 of viability; Calu6, WST-1, 48 h
# Summary of the method: as §1
# [10] = system: CD24, CD47, PD-L1, CRT; experiment: Flow cytometry of “don’t eat-me” and “eat-me” signals in A549 cells; format: cell-based
# [11] = tumor tissue immunofluorescence
substance,measurement,setting,value
"N-(3,5-Bis(trifluoromethyl)phenyl)-3-(1H-indol-3-yl)propanamide [3r]",colony formation,[1],significantly inhibited
same,IC50,[2],1.97 µM
same,invasion,[3],significantly inhibited
same,migration,[3],significantly inhibited
same,tumor formation,"[4]; 10 mg/kg PO every other day, C57BL/6, LLC",significantly attenuated
same,apoptosis in tumor tissue (active caspase 3 IHC),[4]; IHC,enhanced
same,proliferation in tumor tissue (Ki67 IHC),[4]; IHC,reduced
same,expression of ’eat-me’ signals (calreticulin),[4]; tumor tissue IHC,increased
same,"levels of RAS and downstream molecules (p-ERK, p-Akt, p-IKBα)",[4]; tumor tissue IHC,decreased
same,"levels of ’don’t eat-me’ signals (CD47, CD24, PD-L1)",[4]; tumor tissue IHC,reduced
same,population of CD4^+ and IL-17^+ Th17 cells,[4]; [11],increased
same,population of CD80^+ pro-inflammatory M1 macrophages,[4]; [11],increased
same,population of CD163^+ anti-inflammatory M2 macrophages,[4]; [11],decreased
same,population of cytotoxic CD8^+ T cells,[4]; [11],increased
same,size and weight of the spleen,[4]; tumor-bearing mice vs vehicle,recovered
same,PLD activity,[5],did not significantly inhibit
same,apoptosis of A549 cells,[6],induced
same,IC50,[7],18 µM and 18.4 µM
same,death of A549 cells,[8],increased
same,proliferation of A549 cells,[8],significantly suppressed
same,IC50,[9],19 µM
same,expression of “don’t eat-me” signals,[10],reduced
same,expression of “eat-me” signals,[10],enhanced
